Active and inactive are the calls of the source. No cut-off for these calls is given here.
What was measured:
DU-145 = experiment: Cytotoxicity against human DU145 cells assessed as cell growth inhibition after 48 hrs by MTT assay; assay type: functional, cell-based; conditions: DU-145, 48 h
Summary of the method: (§1)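 MTT assay. Cells were seeded at 1×10^4 per well in their medium with 10% FBS and allowed 24 h at 37 °C. Compound diluted in medium was added alongside a vehicle control and left for 48 h. MTT (0.5 mg/mL) was then added for 4 h, formazan dissolved in DMSO, and absorbance read at 570 nm. IC50 is the concentration inhibiting 50% of cells.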

A549 [1] = experiment: Induction of apoptosis in human A549 cells assessed as early apoptotic cells at 2.5 uM after 48 hrs by Annexin-V/propidium iodide staining based flow cytometry (reference value: 5.27%); assay type: functional
A549 [2] = experiment: Induction of apoptosis in human A549 cells assessed as nuclei condensation at 1.25 to 10 uM after 48 hrs by DAPI staining-based fluorescence microscopy; assay type: functional, cell-based
Summary of the method: (§2)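 A549 cells were treated for 48 h, washed with PBS, and permeabilised with 0.1% Tween 20 for 10 min. They were stained with 1 μM DAPI and viewed by fluorescence microscopy (ex 359/em 461 nm, DAPI filter) at 200X.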

A549 [3] = experiment: Induction of apoptosis in human A549 cells assessed as late apoptotic cells at 5 uM after 48 hrs by Annexin-V/propidium iodide staining based flow cytometry (reference value: 0.71%); assay type: functional
A549 [4] = experiment: Cell cycle arrest in human A549 cells assessed as accumulation at sub G1 phase at 10 uM after 48 hrs by propidium iodide-staining based flow cytometry (reference value: 4.52 +/- 2.47%); assay type: functional
PC-3 = experiment: Cytotoxicity against human PC3 cells assessed as cell growth inhibition after 48 hrs by MTT assay; assay type: functional, cell-based; conditions: PC-3, 48 h; summary of the method: as §1
A549 [5] = experiment: Induction of mitochondrial membrane potential loss in human A549 cells assessed as increase in depolarized cell population after 24 hrs by JC-1-dye based flow-cytometry
A549 [6] = experiment: Induction of apoptosis in human A549 cells assessed as late apoptotic cells at 10 uM after 48 hrs by Annexin-V/propidium iodide staining based flow cytometry (reference value: 0.71%); assay type: functional
A549 [7] = experiment: Induction of apoptosis in human A549 cells assessed as late apoptotic cells at 1.25 uM after 48 hrs by Annexin-V/propidium iodide staining based flow cytometry (reference value: 0.71%); assay type: functional
A549 [8] = experiment: Induction of apoptosis in human A549 cells assessed as horse-shoe shaped nuclei at 1.25 to 10 uM after 48 hrs by DAPI staining-based fluorescence microscopy; assay type: functional, cell-based; summary of the method: as §2
A549 [9] = experiment: Induction of apoptosis in human A549 cells assessed as membrane blebbing at 10 uM after 48 hrs by AO/EB double staining based fluorescence microscopy; assay type: functional, cell-based
Summary of the method: (§3)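 A549 cells (1×10^6 cell/ml) were treated with different concentrations for 48 h at 37 °C in 5% CO2. Acridine orange and ethidium bromide (10 μg/mL each) were added, and after 10 min cells were viewed by fluorescence microscopy (ex 488/em 550 nm) at 200x.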

HCT-116 = experiment: Cytotoxicity against human HCT116 cells assessed as cell growth inhibition after 48 hrs by MTT assay; assay type: functional, cell-based; conditions: HCT-116, 48 h; summary of the method: as §1
HT-29 = experiment: Cytotoxicity against human HT-29 cells assessed as cell growth inhibition after 48 hrs by MTT assay; assay type: functional, cell-based; conditions: HT-29, 48 h; summary of the method: as §1
A549 [10] = experiment: Cell cycle arrest in human A549 cells assessed as accumulation at sub G1 phase after 48 hrs by propidium iodide-staining based flow cytometry; assay type: functional
A549 [11] = experiment: Induction of ROS generation in human A549 cells after 24 hrs by DCFDA dye-based fluorescent microscopy; assay type: functional, cell-based
Summary of the method: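 A549 cells (1×10^6 cells/mL) were left to adhere overnight, then treated 24 h with 1.25, 2.5, 5.0 or 10.0 μM. Medium was replaced with medium containing 10 μM DCFDA for 30 min in the dark. Fluorescence was read on a plate reader (ex 488/em 525 nm) and cells were imaged by fluorescence microscopy. NAC and H2O2 (positive control) were included. Mean ± SEM, n=3.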

A549 [12] = experiment: Induction of apoptosis in human A549 cells assessed as viable cells at 10 uM after 48 hrs by Annexin-V/propidium iodide staining based flow cytometry (reference value: 93.39%); assay type: functional; conditions: A549, 48 h, read-out: Activity
A549 [13] = experiment: Induction of apoptosis in human A549 cells assessed as cell shrinkage at 10 uM after 48 hrs by AO/EB double staining based fluorescence microscopy; assay type: functional; summary of the method: as §3
A549 [14] = experiment: Induction of apoptosis in human A549 cells assessed as viable cells at 1.25 uM after 48 hrs by Annexin-V/propidium iodide staining based flow cytometry (reference value: 93.39%); assay type: functional; conditions: A549, 48 h, read-out: Activity
A549 [15] = experiment: Induction of apoptosis in human A549 cells assessed as early apoptotic cells at 5 uM after 48 hrs by Annexin-V/propidium iodide staining based flow cytometry (reference value: 5.27%); assay type: functional
A549 [16] = experiment: Induction of apoptosis in human A549 cells assessed as late apoptotic cells at 2.5 uM after 48 hrs by Annexin-V/propidium iodide staining based flow cytometry (reference value: 0.71%); assay type: functional
A549 [17] = experiment: Cytotoxicity against human A549 cells assessed as reduction in cell viability by measuring cell shrinkage at 1.25 to 10 uM after 48 hrs by phase contrast microscopy; assay type: functional, cell-based
Summary of the method: (§4)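 A549 cells (1×10^5 cells/mL) were plated in 6-well plates and left to adhere overnight. They were then incubated 48 h with 1.25, 2.5, 5.0 or 10.0 μM and examined for morphological changes by phase contrast microscopy at 200X.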

A549 [18] = experiment: Cell cycle arrest in human A549 cells assessed as accumulation at G2/M phase at 10 uM after 48 hrs by propidium iodide-staining based flow cytometry (reference value: 34.25 +/- 5.75%); assay type: functional
MCF7 = experiment: Cytotoxicity against human MCF7 cells assessed as cell growth inhibition after 48 hrs by MTT assay; assay type: functional, cell-based; conditions: MCF7, 48 h; summary of the method: as §1
A549 [19] = experiment: Induction of apoptosis in human A549 cells assessed as necrotic cells at 1.25 uM after 48 hrs by Annexin-V/propidium iodide staining based flow cytometry (reference value: 0.63%); assay type: functional
A549 [20] = experiment: Induction of apoptosis in human A549 cells assessed as early apoptotic cells at 1.25 uM after 48 hrs by Annexin-V/propidium iodide staining based flow cytometry (reference value: 5.27%); assay type: functional
A549 [21] = experiment: Induction of apoptosis in human A549 cells assessed as apoptotic body formation at 10 uM after 48 hrs by AO/EB double staining based fluorescence microscopy; assay type: functional, cell-based; summary of the method: as §3
A549 [22] = experiment: Induction of apoptosis in human A549 cells assessed as necrotic cells at 5 uM after 48 hrs by Annexin-V/propidium iodide staining based flow cytometry (reference value: 0.63%); assay type: functional
A549 [23] = experiment: Induction of apoptosis in human A549 cells assessed as viable cells at 5 uM after 48 hrs by Annexin-V/propidium iodide staining based flow cytometry (reference value: 93.39%); assay type: functional; conditions: A549, 48 h, read-out: Activity
A549 [24] = experiment: Induction of apoptosis in human A549 cells assessed as early apoptotic cells at 10 uM after 48 hrs by Annexin-V/propidium iodide staining based flow cytometry (reference value: 5.27%); assay type: functional
[25] = Inhibition of pig brain tubulin polymerization assessed as reduction in tubulin assembly by fluorescence-based assay; parameters: species or system Sus scrofa
Summary of the method: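 Kit assay with porcine brain tubulin (2 mg/mL) in 80 mM PIPES pH 6.9, 2.0 mM MgCl2, 0.5 mM EGTA, 1.0 mM GTP and glycerol. Test compound was used at final 10, 5, 2.5 or 1.25 μM. Polymerization was followed for 1 h at 37 °C by fluorescence reporter incorporation (ex 360/em 440 nm). Runs were in duplicate, and IC50 is the concentration inhibiting 50% of assembly versus control.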

A549 [26] = experiment: Induction of apoptosis in human A549 cells after 48 hrs by Annexin-V/propidium iodide staining based flow cytometry; assay type: functional, cell-based
A549 [27] = experiment: Induction of mitochondrial membrane potential loss in human A549 cells assessed as depolarized cell population at 10 uM after 24 hrs by JC-1-dye based flow-cytometry (reference value: 8.31 +/- 3.72%)
A549 [28] = experiment: Induction of apoptosis in human A549 cells assessed as necrotic cells at 2.5 uM after 48 hrs by Annexin-V/propidium iodide staining based flow cytometry (reference value: 0.63%); assay type: functional
A549 [29] = experiment: Induction of apoptosis in human A549 cells assessed as necrotic cells at 10 uM after 48 hrs by Annexin-V/propidium iodide staining based flow cytometry (reference value: 0.63%); assay type: functional
A549 [30] = experiment: Induction of apoptosis in human A549 cells assessed as viable cells at 2.5 uM after 48 hrs by Annexin-V/propidium iodide staining based flow cytometry (reference value: 93.39%); assay type: functional; conditions: A549, 48 h, read-out: Activity
A549 [31] = experiment: Cytotoxicity against human A549 cells assessed as cell growth inhibition after 48 hrs by MTT assay; assay type: functional, cell-based; conditions: A549, 48 h; summary of the method: as §1
A549 [32] = experiment: Cytotoxicity against human A549 cells assessed as reduction in cell viability by measuring cell detachment at 1.25 to 10 uM after 48 hrs by phase contrast microscopy; assay type: functional, cell-based; summary of the method: as §4
A549 [33] = experiment: Induction of apoptosis in human A549 cells assessed as chromatin condensation at 10 uM after 48 hrs by AO/EB double staining based fluorescence microscopy; assay type: functional, cell-based; summary of the method: as §3

COc1cc2c3c(c4cc(OC)c(OC)cc4c2cc1OC)C(c1ccc2c(c1)OCO2)CC(=O)N3 (stereo not drawn)
IC50 (DU-145): 17.5 µM | Activity (A549 [1]): 17.3% | Activity (A549 [2]): Active | Activity (A549 [3]): 0.92% | Activity (A549 [4]): 31.22% | IC50 (PC-3): 12.1 µM | Activity (A549 [5]): Dose-dependent effect | Activity (A549 [6]): 1.93% | Activity (A549 [7]): 1.32% | Activity (A549 [8]): Active | Activity (A549 [9]): Active | IC50 (HCT-116): 7.61 µM | IC50 (HT-29): 7.84 µM | Activity (A549 [10]): Dose-dependent effect | Activity (A549 [11]): Dose-dependent effect | viability at 10 µM (A549 [12]): 47.5% | Activity (A549 [13]): Active | viability at 1.25 µM (A549 [14]): 89.1% | Activity (A549 [15]): 24.86% | Activity (A549 [16]): 0.85% | Activity (A549 [17]): Dose-dependent effect | Activity (A549 [18]): 61.2% | IC50 (MCF7): 9.59 µM | Activity (A549 [19]): 0.09% | Activity (A549 [20]): 9.5% | Activity (A549 [21]): Active | Activity (A549 [22]): 0.01% | viability at 5 µM (A549 [23]): 74.2% | Activity (A549 [24]): 50.6% | IC50 [25]: 5.15 µM | Activity (A549 [26]): Dose-dependent effect | Activity (A549 [27]): 79.8% | Activity (A549 [28]): 0.01% | Activity (A549 [29]): 0.01% | viability at 2.5 µM (A549 [30]): 81.8% | IC50 (A549 [31]): 3.17 µM | Activity (A549 [32]): Dose-dependent effect | Activity (A549 [33]): Active
